# Legend:
# Ca9-22 = test: Cytotoxicity against human Ca9-22 cells by MTT assay; format: functional, cell-based
# Method in brief: (§1)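 Human cancer cell lines obtained from ATCC. Cytotoxicity read by MTT colorimetric method.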
# MCF7 = test: Cytotoxicity against human MCF7 cells by MTT assay; format: functional, cell-based; method in brief: as §1
# HepG2 = test: Cytotoxicity against human HepG2 cells by MTT assay; format: functional, cell-based; method in brief: as §1
# [1] = Cytotoxicity against human Hep3B cells by MTT assay; format: functional, cell-based, Hep 3B2; method in brief: as §1
# MDA-MB-231 = test: Cytotoxicity against human MDA-MB-231 cells by MTT assay; format: functional, cell-based; method in brief: as §1
# A549 = test: Cytotoxicity against human A549 cells by MTT assay; format: functional, cell-based; method in brief: as §1
# RAW264.7 [2] = test: Antiinflammatory activity in mouse RAW264.7 cells assessed as reduction in LPS-induced COX2 protein level at 10 uM treated 5 mins before LPS challenge by Western blot analysis relative to control; format: functional; design: scale not given: the % may be the effect or the level left
# Method in brief: (§2)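 Murine RAW 264.7 macrophages kept in DMEM with 10% heat-inactivated FBS at 37 °C, 5% CO2. Compound added 5 min before LPS (0.01 µg/mL), then 16 h incubation. Lysates of equal protein run on SDS-PAGE and blotted. iNOS and COX-2 probed, β-actin used as loading control, ECL detection. Band IOD expressed relative to the LPS-only control. One-way ANOVA with Student-Newman-Keuls test.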
# RAW264.7 [3] = test: Antiinflammatory activity in mouse RAW264.7 cells assessed as reduction in LPS-induced iNOS protein level at 10 uM treated 5 mins before LPS challenge by Western blot analysis relative to control; format: functional; design: scale not given: the % may be the effect or the level left; method in brief: as §2
compound,measurement,setting,value
C=C(CO)[C@@H]1CC[C@@](C)(OO)/C=C/C/C(C)=C/CC/C(C)=C/[C@@H]1O [CRASSUMOLIDE E],IC50,Ca9-22,> 5 µg/mL
same,IC50,MCF7,> 5 µg/mL
same,IC50,HepG2,> 5 µg/mL
same,IC50,[1],> 5 µg/mL
same,IC50,MDA-MB-231,> 5 µg/mL
same,IC50,A549,> 5 µg/mL
C=C1C(=O)O[C@H]2C/C(C)=C/[C@@H](O)C/C(C)=C/CC/C(C)=C/C[C@H]12 [CRASSUMOLIDE A],IC50,Ca9-22,3.2 µg/mL
same,IC50,MCF7,> 5 µg/mL
same,IC50,HepG2,> 5 µg/mL
same,IC50,[1],> 5 µg/mL
same,IC50,MDA-MB-231,> 5 µg/mL
same,Activity,RAW264.7 [2],50.2%
same,IC50,A549,> 5 µg/mL
same,Activity,RAW264.7 [3],26.8%
C=C1C(=O)O[C@H]2/C=C(\C)CC/C=C(\CO)CC/C=C(\C)CC[C@@H]12 [CRASSUMOLIDE B],IC50,Ca9-22,> 5 µg/mL
same,IC50,MCF7,> 5 µg/mL
same,IC50,HepG2,> 5 µg/mL
same,IC50,[1],> 5 µg/mL
same,IC50,MDA-MB-231,> 5 µg/mL
same,IC50,A549,> 5 µg/mL
C=C1C(=O)O[C@H]2/C=C(\C)CC[C@H](OC(C)=O)[C@@]3(C)CC[C@H](OO3)/C(C)=C\C[C@@H]12 [DENTICULATOLIDE],IC50,Ca9-22,1.2 µg/mL
same,IC50,MCF7,2 µg/mL
same,IC50,HepG2,2.4 µg/mL
same,IC50,[1],2.5 µg/mL
same,IC50,MDA-MB-231,2 µg/mL
same,Activity,RAW264.7 [2],34.3%
same,IC50,A549,2.3 µg/mL
same,Activity,RAW264.7 [3],10.2%
O=C(/C=C/c1ccc(O)c(O)c1)OCCc1ccccc1 [CAFFEIC ACID PHENETHYL ESTER],Activity,RAW264.7 [2],67.2%
same,Activity,RAW264.7 [3],2.5%
C=C1C(=O)O[C@H]2/C=C(\C)C/C=C/[C@@](C)(O)CC/C=C(\C)CC[C@@H]12 [CRASSUMOLIDE F],IC50,Ca9-22,> 5 µg/mL
same,IC50,MCF7,> 5 µg/mL
same,IC50,HepG2,> 5 µg/mL
same,IC50,[1],> 5 µg/mL
same,IC50,MDA-MB-231,> 5 µg/mL
same,IC50,A549,> 5 µg/mL
C/C1=C\[C@@H]2OC(=O)[C@@H](CN(C)C)[C@@H]2CCC(C)/C=C/C/C(C(=O)O)=C/CC1 (stereo not given in full),IC50,Ca9-22,> 5 µg/mL
same,IC50,MCF7,> 5 µg/mL
same,IC50,HepG2,> 5 µg/mL
same,IC50,[1],> 5 µg/mL
same,IC50,MDA-MB-231,> 5 µg/mL
same,IC50,A549,> 5 µg/mL
C=C1C(=O)O[C@H]2/C=C(\C)CC/C=C(\C)C/C=C/[C@](C)(O)CC[C@@H]12 [CRASSUMOLIDE D],IC50,Ca9-22,> 5 µg/mL
same,IC50,MCF7,> 5 µg/mL
same,IC50,HepG2,> 5 µg/mL
same,IC50,[1],> 5 µg/mL
same,IC50,MDA-MB-231,> 5 µg/mL
same,IC50,A549,> 5 µg/mL
COc1cccc2c1C(=O)c1c(O)c3c(c(O)c1C2=O)C[C@@](O)(C(=O)CO)C[C@@H]3O[C@H]1C[C@H](N)[C@H](O)[C@H](C)O1 [DOXORUBICIN],IC50,Ca9-22,0.1 µg/mL
same,IC50,MCF7,0.2 µg/mL
same,IC50,HepG2,0.2 µg/mL
same,IC50,[1],0.2 µg/mL
same,IC50,MDA-MB-231,0.2 µg/mL
C=C(CO)[C@@H]1CC/C(C)=C/CC/C(C)=C/CC/C(C)=C/[C@@H]1O,IC50,Ca9-22,> 5 µg/mL
same,IC50,MCF7,> 5 µg/mL
same,IC50,HepG2,> 5 µg/mL
same,IC50,[1],> 5 µg/mL
same,IC50,MDA-MB-231,> 5 µg/mL
same,IC50,A549,> 5 µg/mL
C=C1C(=O)O[C@H]2/C=C(\C)CC/C=C(\C(=O)OC)CC/C=C(\C)CC[C@@H]12 [CRASSUMOLIDE C],IC50,Ca9-22,1.7 µg/mL
same,IC50,MCF7,> 5 µg/mL
same,IC50,HepG2,> 5 µg/mL
same,IC50,[1],> 5 µg/mL
same,IC50,MDA-MB-231,> 5 µg/mL
same,Activity,RAW264.7 [2],34.5%
same,IC50,A549,> 5 µg/mL
same,Activity,RAW264.7 [3],2.3%
C=C1C(=O)O[C@H]2/C=C(\C)CC/C=C(/C(=O)O)CC/C=C(\C)CC[C@@H]12 [LOBOHEDLEOLIDE],IC50,Ca9-22,2.8 µg/mL
same,IC50,MCF7,> 5 µg/mL
same,IC50,HepG2,> 5 µg/mL
same,IC50,[1],4.7 µg/mL
same,IC50,MDA-MB-231,> 5 µg/mL
same,Activity,RAW264.7 [2],39.2%
same,IC50,A549,4.6 µg/mL
same,Activity,RAW264.7 [3],21.5%

# From ChEMBL document CHEMBL1154143, “Cytotoxic and anti-inflammatory cembranoids from the soft coral Lobophytum crassum” (J Nat Prod, 2008)
